# Source: PubChem BioAssay (The Scripps Research Institute Molecular Screening Center)
# Hits are enriched below; roughly 2.5% of the tested compounds scored in any of these assays.
# HTRA1 inhibitor – blocks human HTRA1 serine peptidase; 0.5% of 340,000 active; recombinant HTRA1, FP-rhodamine activity-based probe, fluorescence polarization; inhibition, % at 5.96 µM; AID 504803; in the data active = inhibition above about 36%;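 note: 0% = enzyme with DMSO and 100% = wells lacking enzyme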
# Target sequence (Q92743 whole entry, looked up): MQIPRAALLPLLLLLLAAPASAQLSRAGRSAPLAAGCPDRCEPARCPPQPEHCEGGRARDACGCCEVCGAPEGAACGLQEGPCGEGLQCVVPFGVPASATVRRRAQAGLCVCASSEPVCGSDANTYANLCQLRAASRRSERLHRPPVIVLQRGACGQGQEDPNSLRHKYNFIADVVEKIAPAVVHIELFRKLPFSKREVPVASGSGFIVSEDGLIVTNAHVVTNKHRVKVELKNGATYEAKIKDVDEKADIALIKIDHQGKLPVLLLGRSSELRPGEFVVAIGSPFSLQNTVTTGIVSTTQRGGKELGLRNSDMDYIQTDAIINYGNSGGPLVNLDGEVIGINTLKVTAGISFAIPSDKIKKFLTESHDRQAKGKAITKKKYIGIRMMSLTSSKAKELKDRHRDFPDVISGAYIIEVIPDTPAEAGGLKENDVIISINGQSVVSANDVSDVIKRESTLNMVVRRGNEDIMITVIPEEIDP
# TCR CD3 inh – human TCR-CD3 binding inhibition; inhibition, % at 9.4 µM; TAMRA-labeled TCR probe fluorescence, biochemical; 0.37% of 360,000 active;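 note: recombinant mutant TCR 2C K166C tagged with TAMRA read by polarization; 0% = receptor in buffer alone and 100% = receptor with positive control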
# ABHD4 inh – inhibitors of mouse ABHD4. Q8VD66. purified mABHD4, FP-Rh probe fluorescence polarization. inhibition, % at 8.92 µM. 0.54% of 370,000 active. AID 720543;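 active = inhibition exceeding the mean over every tested compound plus 3 SD, cut at about 30% in these data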;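 note: 0% = plate median of compound wells and 100% = S159A mutant with DMSO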
#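 system = mouse ABHD4 enzyme, wild type | medium = HEPES pH 7.0, NaCl, Pluronic buffer | also added = FP-Rh probe | incubation = Enzyme–compound pre-incubation 45 min, then probe 60 min, both 25 °C | technique = fluorescence polarization, excitation 525 nm, emission 598 nm, BODIPY TMR filters | controls = S159A mutant high control, sample median low control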
# PRMT1 inh – blocks human protein arginine methyltransferase 1. Q99873. recombinant PRMT1, activity-based probe fluorescence polarization. inhibition, % at 2.79 µM. 1.3% of 370,000 active;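 active = inhibition above about 21% made by adding two undisclosed values, limit read from the data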
# SIAE primary – inhibitors of human sialic acid acetylesterase SIAE; Q9HAT2; 0.69% of 370,000 active; AID 1053197; inhibition, % at 9.66 µM; SIAE FP-Rh probe binding, fluorescence polarization;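 active = inhibition above a cutoff: mean of compounds within the control limits plus 3 SD of those, cut at about 17% in these data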;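 note: 0% = plate median of compound wells and 100% = probe without SIAE protein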
# BSA TAMRA ctr – BSA probe counter-screen for TCR-CD3 inhibitors; shares compounds with TCR CD3 inh; TAMRA-labeled BSA probe fluorescence counterscreen; inhibition, % at 9.4 µM; 10% of 1,200 active; AID 652035; in the data active = inhibition above about 23%;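 note: 0% = buffer low control and 100% = reference high control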
# TCR-CD3 conf – TCR-CD3 interaction inhibition, confirmation; AID 652036; inhibition, % at 9.4 µM; shares compounds with TCR CD3 inh; 48% of 1,200 active; TAMRA-labeled TCR probe fluorescence binding assay
# PRMT1 inh conf – PRMT1 (human) inhibition, FP confirmation | shares compounds with PRMT1 inh | recombinant His-PRMT1, activity-based probe fluorescence polarization | inhibition, % at 2.79 µM | 42% of 3,300 active;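 active = mean inhibition across replicates above the hit cutoff derived for the earlier primary screen, cut at about 22% in these data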
# ABHD4 confirm – ABHD4 (mouse) inhibition, FP confirmation | shares compounds with ABHD4 inh | purified mABHD4, FP-Rh probe fluorescence polarization | inhibition, % at 8.92 µM | 55% of 1,800 active;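 active = mean inhibition across replicates above the hit cutoff set in the primary screen, cut at about 30% in these data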;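 note: 0% = wild-type ABHD4 with DMSO and 100% = catalytically dead S159A mutant with DMSO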
# SIAE inh conf – human SIAE inhibition, confirmation; SIAE FP-Rh activity-based probe, fluorescence polarization; inhibition, % at 9.66 µM; 13% of 2,300 active; shares compounds with SIAE primary; AID 1117263;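 active = mean inhibition of the replicates above the hit cutoff set in the primary screen, cut at about 17% in these data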;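 note: 0% = SIAE with DMSO and probe and 100% = probe without SIAE; inhibitors lower polarization as more probe stays unbound to SIAE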
# Numbers without * were called inactive; . = not tested or not shown. Cut-off read from the data, not from the text of the source, unless noted: active = inhibition above about 19%; inactive = the rest.
SMILES,HTRA1 inhibitor,TCR CD3 inh,ABHD4 inh,PRMT1 inh,SIAE primary,BSA TAMRA ctr,TCR-CD3 conf,others
CN1C(C(=O)N2CCC3(CC2)OCCO3)=CC(c2ccc(F)cc2)=NS1(=O)=O,0,-6,-5,-4,-10,.,.,
S=C(NCCc1ccccc1)N1Cc2cc(-c3ccccc3)ccc2-n2nncc2C1,.,22*,-49,-1,-24,10,7,
CN1CCC(c2c[nH]c3ccccc23)C1 (stereo not drawn),4,23*,3,-2,-5,1,3,
CN1C(=O)NC(=O)/C(=C/c2ccc([N+](=O)[O-])o2)C1=O,.,20*,-5,24*,4,-6,7,
O=c1[nH]sc2cc(F)ccc12,2,5,10,73*,7,.,.,PRMT1 inh conf=69*
CCCCCn1c(=O)c(C(=O)Nc2ccccn2)c(O)c2ccccc21,2,-5,1,-2,2,.,.,
O=[N+]([O-])c1ccc(N2CCCCCC2)c2nonc12,15,79*,23,89*,-17,103*,87*,PRMT1 inh conf=95*
COC(=O)C1C(c2ccc(Cl)cc2)CC2CCC1N2C (stereo not drawn),.,1,5,-2,-3,.,.,
CCCCCCn1c(=O)c(C(=O)Nc2ncccc2O)c(O)c2ccccc21,7,26*,6,3,3,-3,22*,
COc1ccc(-n2c(O)c(C(C)=NCCc3c[nH]c4ccccc34)c(=O)[nH]c2=O)cc1,.,7,7,-6,-2,.,.,
c1ccc2c(c1)CN(Cc1ccc3c(c1)OCO3)Cc1cnnn1-2,3,3,-3,-3,-2,.,.,
C#C[C@]1(O)CC[C@H]2[C@@H]3CCC4=CC(=O)CC[C@]4(C)[C@H]3CC[C@@]21C,7,20*,-3,-2,8,0,0,
NN=C1C(Cl)=C(Cl)C(Cl)=C1Cl,26,23*,28,26*,0,11,9,PRMT1 inh conf=7
Cc1nc(SCc2c(Cl)cccc2Cl)nc(OC(=O)N(C)C)c1C,-15,-2,-4,4,-9,.,.,
CC/C(=N\NC(=O)c1ccccc1)c1c(O)n(Cc2ccccc2)c(=O)[nH]c1=O,.,21*,6,1,11,2,16,
O=C(N/N=C/c1c(O)n(Cc2ccco2)c(=O)[nH]c1=O)c1ccccc1O,4,41*,31*,9,2,-14,40*,ABHD4 confirm=32*
C[C@]12CCC(=O)C=C1CC[C@@H]1[C@@H]2CC[C@@]2(C)[C@H]1CC[C@]2(C)O,-3,-6,-4,3,-2,.,.,
CN1CCC(c2c[nH]c3ccc(O)cc23)CC1,4,-5,9,1,12,.,.,
Nc1ccc(CCN2CCN(c3cccc(C(F)(F)F)c3)CC2)cc1,-1,44*,-3,-8,4,-4,0,
CN(C)S(=O)(=O)c1cccc(C(=O)N2CCC(C(=O)O)(c3ccccc3)CC2)c1,5,-2,-2,-3,12,.,.,
O=C(N/N=C/c1c(O)n(CCc2ccccc2)c(=O)[nH]c1=O)c1ccccc1,.,37*,9,-2,-1,-6,6,
CC12CCC(O)CC1CCC1C2CCC2(C)C(C(=O)CO)CCC12 (stereo not drawn),.,9,-4,-3,-2,.,.,
Nc1ccc(CCN2CCCC2)cc1,-1,2,4,4,3,.,.,
C[C@]12CCC3C(CC[C@H]4C[C@@H](O)CC[C@]34C)C1C[C@H](Br)[C@@H]2O (stereo partly drawn),.,1,1,-1,1,.,.,
O=[N+]([O-])c1ccc(NCc2ccccc2)c2nonc12,.,66*,53*,168*,37*,99*,81*,PRMT1 inh conf=159*;ABHD4 confirm=79*;SIAE inh conf=29*
